Experimental data reported in ChEMBL document CHEMBL2331493, “Chemical tagging of a drug target using 5-sulfonyl tetrazole” (Bioorg Med Chem Lett, 2013).
Activity calls are given as the source filed them. The calls are words filed in the database; no cut-off is given here.

What was measured:
[1] = molecular target: Peptidyl-prolyl cis-trans isomerase A (Homo sapiens) (UniProt P62937); experiment: Binding affinity to cyclophilin A in human Jurkat cell lysates at 1.1 uM after 24 hrs by SDS-PAGE analysis
In short: (§1)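 Biotinylated probe incubated with a lysate of Jurkat cells (human leukemia T cells). The lysate was then mixed with streptavidin beads to pull down proteins with affinity for the probe. Bead-captured proteins were resolved by SDS–PAGE, and protein bands were read out.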

[2] = molecular target: Peptidyl-prolyl cis-trans isomerase A (Homo sapiens) (UniProt P62937); experiment: Binding affinity to cyclophilin A in human Jurkat cell lysates at 1.1 uM after 24 hrs by SDS-PAGE analysis in presence of cyclosporine A
[3] = molecular target: Peptidyl-prolyl cis-trans isomerase A (Homo sapiens) (UniProt P62937); experiment: Binding affinity to biotin-tagged cyclophilin A in human Jurkat cell lysates at 1.1 uM after 24 hrs by SDS-PAGE analysis; in short: as §1
[4] = molecular target: Peptidyl-prolyl cis-trans isomerase A (Homo sapiens) (UniProt P62937); experiment: Binding affinity to cyclophilin A in human Jurkat cell lysates at 1.1 uM after 24 hrs by Western blot analysis
[5] = molecular target: Peptidyl-prolyl cis-trans isomerase A (Homo sapiens) (UniProt P62937); experiment: Binding affinity to cyclophilin A in human Jurkat cell lysates at 1.1 uM after 24 hrs by SDS-PAGE analysis in presence of N-ethylmaleimide

Chain of Peptidyl-prolyl cis-trans isomerase A (Homo sapiens) (P62937 whole entry, looked up): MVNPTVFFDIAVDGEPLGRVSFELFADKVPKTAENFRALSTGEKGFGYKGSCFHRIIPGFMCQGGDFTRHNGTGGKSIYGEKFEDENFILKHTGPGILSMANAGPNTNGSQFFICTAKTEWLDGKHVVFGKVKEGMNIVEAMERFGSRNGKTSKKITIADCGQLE

| Activity [1] | Activity [2] | Activity [3] | Activity [4] | Activity [5] | SMILES |
| --- | --- | --- | --- | --- | --- |
| inactive |  |  |  |  | CC(C)(C)OC(=O)NCCCC(=O)NCCCCNC(=O)CCS(=O)(=O)c1nnnn1CCCCCNC(=O)CCCC[C@@H]1SC[C@@H]2NC(=O)N[C@@H]21 |
| Active | inactive | inactive | Active |  | CC[C@@H]1NC(=O)[C@H]([C@H](O)[C@H](C)C/C=N\OCC(=O)NCCCC(=O)NCCCCNC(=O)CCSc2nnnn2CCCCCNC(=O)CCCC[C@@H]2SC[C@@H]3NC(=O)N[C@@H]32)N(C)C(=O)[C@H](C(C)C)N(C)C(=O)[C@H](CC(C)C)N(C)C(=O)[C@H](CC(C)C)N(C)C(=O)[C@@H](C)NC(=O)[C@H](C)NC(=O)[C@H](CC(C)C)N(C)C(=O)[C@H](C(C)C)NC(=O)[C@H](CC(C)C)N(C)C(=O)CN(C)C1=O |
| Active | inactive |  | Active | Active | CC[C@@H]1NC(=O)[C@H]([C@H](O)[C@H](C)C/C=N\OCC(=O)NCCCC(=O)NCCCCNC(=O)CCS(=O)(=O)c2nnnn2CCCCCNC(=O)CCCC[C@@H]2SC[C@@H]3NC(=O)N[C@@H]32)N(C)C(=O)[C@H](C(C)C)N(C)C(=O)[C@H](CC(C)C)N(C)C(=O)[C@H](CC(C)C)N(C)C(=O)[C@@H](C)NC(=O)[C@H](C)NC(=O)[C@H](CC(C)C)N(C)C(=O)[C@H](C(C)C)NC(=O)[C@H](CC(C)C)N(C)C(=O)CN(C)C1=O |
| inactive |  |  |  |  | CC(C)(C)OC(=O)NCCCC(=O)NCCCCNC(=O)CCSc1nnnn1CCCCCNC(=O)CCCC[C@@H]1SC[C@@H]2NC(=O)N[C@@H]21 |
